Here are results for 18 molecules from ChEMBL document CHEMBL3769318, “The Rational Design of Selective Benzoxazepin Inhibitors of the α-Isoform of Phosphoinositide 3-Kinase Culminating in the Identification of (S)-2-((2-(1-Isopropyl-1H-1,2,4-triazol-5-yl)-5,6-dihydrobenzo[f]imidazo[1,2-d][1,4]oxazepin-9-yl)oxy)propanamide (GDC-0326)” (J Med Chem, 2016).

Each structure is given as a SMILES string.

The target in series [1] is Phosphatidylinositol 4,5-bisphosphate 3-kinase catalytic subunit alpha isoform (Homo sapiens, UniProt P42336). Kind of series: Inhibition of recombinant PI3K alpha (unknown origin) using PIP2 as substrate by fluorescence polarization assay. The note with it: read-out: Ki(app).
Series [2] can be described thus: Antiproliferative activity against human MCF7-neo/Her2 cells after 3 days by luminescence plate reader method. It counts as functional, cell-based. Conditions: 72 h.
Series [3] can be described thus: Antiproliferative activity against human PC3 cells after 4 days by luminescence plate reader method. It is filed as functional, cell-based. The note with it: PC-3, 96 h.
Series [4] in a line: Clearance in Sprague-Dawley rat at 1 mg/kg, iv. The note with it: in vivo. It counts as ADME, organism-based.
A short description of series [5]: Plasma protein binding in CD-1 mouse at 5 uM after 4 hrs by LC-MS/MS analysis. It counts as ADME, cell-free. Conditions: mouse, 4 h, 5 µM. The method, boiled down: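 Equilibrium dialysis of pooled plasma (n ≥ 3) spiked with compound at 5 µM total against PBS pH 7.4, 37 °C, 5% CO2, for 4 h; plasma and buffer concentrations measured by LC-MS/MS; percent unbound calculated as buffer/plasma ×100.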

A short description of series [6]: Cytotoxicity against human KPL4 cells after 4 days by luminescence plate reader method. It is filed as functional, cell-based. Conditions: KPL4, 96 h.
A short description of series [7]: Toxicity in SCID beige mouse xenografted with human KPL4 cells. It is filed as organism-based. Conditions: in vivo. The method, boiled down: (§1)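 Breast cancer xenografts: MCF7-neo/HER2 grown in nude mice, KPL-4 in scid beige mice. Compound given orally once daily for 21 days at 0.78, 1.56, 3.25, 6.25 or 12.5 mg/kg in 0.5% methylcellulose/0.2% Tween-80, versus vehicle-treated mice. Tolerability judged by body weight loss, with under 10% loss as the criterion.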

A short description of series [8]: Toxicity in nude mouse xenografted with human MCF7-neo/Her2 cells. It counts as organism-based. The method, boiled down: as §1
(Xenograft models place foreign cells or tissue in a host animal.)

Series [9] is described as follows: Clearance in NCR nude mouse at 1 mg/kg, iv. It counts as ADME, organism-based. The note with it: in vivo.
The nature of series [10]: Oral bioavailability in NCR nude mouse at 25 mg/kg. It counts as ADME, organism-based. The note with it: in vivo.
Series [11] is described as follows: animal or person. Conditions: Homo sapiens, po, 504 h, read-out: TGI.
Series [12] is described as follows: animal or person. Conditions: Homo sapiens, KPL4, po, 504 h, read-out: TGI.
For series [13], the species on record is Mus musculus. In words: animal or person. The note with it: 1 h, read-out: INH.
The subject of series [14] is Mus musculus. In words: Volume of distribution at steady state in NCR nude mouse at 1 mg/kg, iv. The note with it: in vivo.
The subject of series [15] is Hepatocyte. Kind of series: Drug metabolism in rat hepatocytes. It is filed as ADME, cell-based.
In series [16] the test system is Hepatocyte. In words: Drug metabolism in human hepatocytes. It is filed as ADME, cell-based.

Phosphatidylinositol 4,5-bisphosphate 3-kinase catalytic subunit alpha isoform, sequence (P42336 whole entry, canonical isoform): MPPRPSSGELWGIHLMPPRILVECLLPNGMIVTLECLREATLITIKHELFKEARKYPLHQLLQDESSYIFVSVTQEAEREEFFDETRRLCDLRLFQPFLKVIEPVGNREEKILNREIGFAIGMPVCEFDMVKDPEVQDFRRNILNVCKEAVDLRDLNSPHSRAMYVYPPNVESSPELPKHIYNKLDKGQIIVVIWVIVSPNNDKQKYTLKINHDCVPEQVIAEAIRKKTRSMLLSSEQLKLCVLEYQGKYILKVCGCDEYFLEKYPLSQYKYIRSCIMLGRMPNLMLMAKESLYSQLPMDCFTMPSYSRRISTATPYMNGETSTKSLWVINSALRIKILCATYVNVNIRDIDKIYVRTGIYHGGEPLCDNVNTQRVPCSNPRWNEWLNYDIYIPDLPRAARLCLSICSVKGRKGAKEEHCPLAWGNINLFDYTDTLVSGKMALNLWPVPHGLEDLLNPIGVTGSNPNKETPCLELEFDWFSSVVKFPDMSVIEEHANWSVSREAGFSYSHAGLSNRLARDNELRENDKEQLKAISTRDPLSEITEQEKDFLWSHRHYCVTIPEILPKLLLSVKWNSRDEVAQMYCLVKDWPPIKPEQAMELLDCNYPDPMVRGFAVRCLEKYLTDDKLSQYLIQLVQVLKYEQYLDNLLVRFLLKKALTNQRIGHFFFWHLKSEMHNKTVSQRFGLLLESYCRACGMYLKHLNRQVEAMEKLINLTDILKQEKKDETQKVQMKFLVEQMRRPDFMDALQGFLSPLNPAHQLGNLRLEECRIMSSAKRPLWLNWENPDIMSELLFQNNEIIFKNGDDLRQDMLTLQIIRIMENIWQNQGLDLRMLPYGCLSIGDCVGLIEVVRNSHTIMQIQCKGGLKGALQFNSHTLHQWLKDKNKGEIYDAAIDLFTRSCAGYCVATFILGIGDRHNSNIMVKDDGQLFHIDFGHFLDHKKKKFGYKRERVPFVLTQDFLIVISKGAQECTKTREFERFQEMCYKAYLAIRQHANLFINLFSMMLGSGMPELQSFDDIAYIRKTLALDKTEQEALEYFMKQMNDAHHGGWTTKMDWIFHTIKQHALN

As to `CC(C)n1ncnc1-c1cn2c(n1)-c1cnc(OC(C)(C)C(N)=O)cc1OCC2`, the Ki in series [1] came to 3.1 nM.
Consider `CNC(=O)[C@@H]1CCCN1c1cc2c(cn1)-c1nc(-c3ncnn3C(C)C)cn1CCO2`, for which, in series [1], the Ki turned out to be 30 nM.
For orientation: EC50 means the concentration giving half of the maximal effect. Higher therefore signals a less potent agent. With `CC(C)n1ncnc1-c1cn2c(n1)-c1ccc(N3CCCC[C@H]3C(N)=O)cc1OCC2`, in series [1], the Ki was 0.3 nM. The figures for the EC50 in [2] and in series [3] were 30 nM and 870 nM, respectively.
For `CC(C)n1ncnc1-c1cn2c(n1)-c1ccc(N3CC[C@H]3C(N)=O)cc1OCC2`, in that order: 0.1 nM, 50 nM and 230 nM.
The term clearance denotes a measure of how efficiently the substance is removed, as volume per time. With `CC(C)n1ncnc1-c1cn2c(n1)-c1cnc(O[C@@H](C)C(N)=O)cc1OCC2`, the Ki in [1] was 1 nM. In [4], this molecule returned a clearance of 62 mL/min/kg.
For the molecule `CC(C)n1ncnc1-c1cn2c(n1)-c1ccc(OCC(N)=O)cc1OCC2`, in series [1], the Ki worked out at 0.3 nM. For the same molecule, the EC50 in series [2] and in [3] was 200 nM each time.
Regarding `CC[C@H](Oc1ccc2c(c1)OCCn1cc(-c3ncnn3C(C)C)nc1-2)C(N)=O`, the Ki in series [1] was 0.5 nM. The EC50 in [2] came out at 200 nM; in series [3], 2900 nM.
In the case of `CC(C)n1ncnc1-c1cn2c(n1)-c1cnc(N3CCCC3)cc1OCC2`, in [1], the Ki worked out at 1.3 nM. Besides, the clearance in [4] worked out at 125 mL/min/kg.
For the molecule `COc1cc2c(cn1)-c1nc(-c3ncnn3C(C)C)cn1CCO2`, in [1], the Ki worked out at 3.6 nM.
Same read-out and setting: next, `CC(C)n1ncnc1-c1cn2c(n1)-c1cnc(N3CCC[C@@H]3C(N)=O)cc1OCC2`: 3.2 nM.
For the molecule `CC(C)n1ncnc1-c1cn2c(n1)-c1ccc(N3CCC[C@H]3C(N)=O)cc1OCC2`, the Ki in series [1] is 0.03 nM. Further, the clearance in series [4] stood at 33 mL/min/kg. The 50% effective concentration (EC50) in [2] was determined as 10 nM; in series [3] it was 150 nM.
The term bioavailability denotes the share of a dose that reaches the circulation, judged against a reference dose that is usually intravenous. Read a low bioavailability as poor availability. Broadly, the Vdss is the apparent volume that relates the amount in the body to the concentration in plasma or blood. Higher therefore signals extensive tissue distribution. Consider `Cc1nc(-c2cn3c(n2)-c2ccc(-c4cnn(C(C)(C)C(N)=O)c4)cc2OCC3)n(C(C)C)n1` [TASELISIB], for which the PPB in series [5] amounted to 97.5%. Also, the EC50 turned out to be 10 nM in series [6] and 30 nM in series [2]. For the same molecule, the MTD in series [7] and in series [8] was 25 mg/kg in each case. Also, in series [9], the clearance is 3 mL/min/kg. Moreover, the bioavailability in [10] stood at 100%. Besides, the inhibition in vivo at 25 mg/kg in the series “animal or person [11]” was determined as 116%; in the series “animal or person [12]”, 125%; in the series listed under Mus musculus [13], 74%. This molecule gave a Vdss with Mus musculus [14] of 0.3 L/kg.
Consider `CC(C)n1ncnc1-c1cn2c(n1)-c1cnc(N3CCC[C@H]3C(N)=O)cc1OCC2`, for which the Drug metabolism result in the series with Hepatocyte [15] and in the series with Hepatocyte [16] was “metabolite_notdetected” in each case. Moreover, the Ki in series [1] worked out at 0.1 nM. For the same molecule, the clearance in series [4] came to 83 mL/min/kg.
As for `CC(C)n1ncnc1-c1cn2c(n1)-c1ccc(O[C@H](C)C(N)=O)cc1OCC2`, the half-maximal effective concentration (EC50) came to 1000 nM in series [2] and 4600 nM in [3].
For `CC(C)n1ncnc1-c1cn2c(n1)-c1cnc(OCC(N)=O)cc1OCC2`, the Ki in [1] amounted to 0.9 nM.
Same read-out and setting: the result for `CC(C)n1ncnc1-c1cn2c(n1)-c1cnc(N)cc1OCC2` reads 1.2 nM; that for `COC(=O)Nc1ccc2c(c1)OCCc1cc(-c3nncn3-c3ccccc3Cl)sc1-2`, 1 nM; that for `CC(C)n1ncnc1-c1cn2c(n1)-c1cnc(N(C)CC(N)=O)cc1OCC2`, 0.2 nM.
